Reference: ChEMBL document CHEMBL2401641, “Design and synthesis of N-alkyldeoxynojirimycin derivatives with improved metabolic stability as inhibitors of BVDV and Tacaribe virus” (Bioorg Med Chem Lett, 2013)

Experiments:
[1] = Metabolic stability in human liver microsomes assessed as compound remaining at 2 uM after 60 mins in presence of NADPH; assay type: ADME, Microsome; conditions: read-out: Stability
Summary of the method: (§1)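 Liver microsomes at 0.5mg/ml incubated at 37°C with test compound at 2μM in the presence of 1mM NADPH. Percent of parent compound remaining measured at 60 min. Run by a contract lab.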

[2] = Metabolic stability in rat liver microsomes assessed as compound remaining at 2 uM after 60 mins in presence of NADPH; assay type: ADME, Microsome; conditions: read-out: Stability; summary of the method: as §1
[3] = Metabolic stability in mouse liver microsomes assessed as compound remaining at 2 uM after 60 mins in presence of NADPH; assay type: ADME, Microsome; conditions: read-out: Stability; summary of the method: as §1
[4] = Cytotoxicity against MDBK cells by MTT assay; assay type: cell-based, Bos taurus; conditions: cattle
[5] = Cytotoxicity against human Huh7.5 cells by MTT assay; assay type: cell-based, Huh-7
[6] = tested on: Tacaribe virus; test: Antiviral activity against Tacaribe virus infected in human Huh7.5 cells assessed as reduction in viral yield after 3 days by neutral-red staining-based microscopic analysis; assay type: functional, organism-based; conditions: Mammarenavirus tacaribeense, Huh-7, 72 h
Summary of the method: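 Huh7 cells infected with Tacaribe virus at MOI 0.01. Compounds were added immediately after virus incubation at 0.01 to 100 μM. Progeny titers were determined by standard virus yield reduction assay in Vero cells, and EC50 was derived.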

[7] = tested on: Bovine viral diarrhea virus 1; test: Antiviral activity against Bovine viral diarrhea virus infected in MDBK cells assessed as reduction in viral yield after 3 days by neutral-red staining-based microscopic analysis; assay type: functional, organism-based; conditions: Bovine viral diarrhea virus isolates and strains, 72 h
Summary of the method: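 BVDV titers from treated infected cultures were determined by standard virus yield reduction assay in MDBK cells, and EC50 was derived.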

SMILES	remaining at 1 h, 2 µM [1]	remaining at 1 h, 2 µM [2]	remaining at 1 h, 2 µM [3]	CC50 [4]	CC50 [5]	EC50 [6]	EC50 [7]
CC(C)(C)C(=O)N(CCCCCCN1C[C@H](O)[C@@H](O)[C@H](O)[C@H]1CO)c1ccc(F)cc1F	36.1%	21.6%	55.3%	–	–	–	–
CC(C)(C)C(=O)N(CCCCCCN1C[C@H](O)[C@@H](O)[C@H](O)[C@H]1CO)C1CCCCC1	41.6%	26.9%	58.6%	> 500 µM	–	–	–
O=S(=O)(c1ccccc1)N(CCCCCCN1C[C@H](O)[C@@H](O)[C@H](O)[C@H]1CO)C1CCCCC1	13%	3.83%	42.8%	200 µM	280 µM	1.6 µM	0.5 µM
O=C(c1ccccc1)N(CCCCCCN1C[C@H](O)[C@@H](O)[C@H](O)[C@H]1CO)C1CCCCC1	82.6%	77.4%	97.4%	> 500 µM	> 500 µM	0.6 µM	0.32 µM
O=C(c1cc(F)c(F)cc1F)N(CCCCCCN1C[C@H](O)[C@@H](O)[C@H](O)[C@H]1CO)C1CCCCC1	–	–	–	> 500 µM	> 500 µM	0.6 µM	0.27 µM
CS(=O)(=O)N(CCCCCCN1C[C@H](O)[C@@H](O)[C@H](O)[C@H]1CO)C1CCCCC1	95.5%	65.7%	86.9%	> 500 µM	> 500 µM	0.7 µM	0.2 µM
CC(C)(C)S(=O)(=O)N(CCCCCCN1C[C@H](O)[C@@H](O)[C@H](O)[C@H]1CO)C1CCCCC1	50.2%	12.1%	65.4%	> 500 µM	> 500 µM	0.4 µM	0.31 µM
CC(C)OP(=O)(OC(C)C)N(CCCCCCN1C[C@H](O)[C@@H](O)[C@H](O)[C@H]1CO)C1CCCCC1	–	–	–	> 500 µM	310 µM	0.3 µM	3.4 µM
NC(=O)N(CCCCCCN1C[C@H](O)[C@@H](O)[C@H](O)[C@H]1CO)C1CCCCC1	–	–	–	> 500 µM	> 500 µM	100 µM	14.2 µM
CCCNC(=O)N(CCCCCCN1C[C@H](O)[C@@H](O)[C@H](O)[C@H]1CO)C1CCCCC1	–	–	–	> 500 µM	> 500 µM	25 µM	15.8 µM
CC(C)(C)NC(=O)N(CCCCCCN1C[C@H](O)[C@@H](O)[C@H](O)[C@H]1CO)C1CCCCC1	93.6%	92.8%	87.6%	> 500 µM	> 500 µM	0.74 µM	0.25 µM
O=C1OC[C@H](c2ccccc2)N1CCCCCCN1C[C@H](O)[C@@H](O)[C@H](O)[C@H]1CO	–	–	–	> 500 µM	–	–	0.8 µM
O=C1OC[C@@H](c2ccccc2)N1CCCCCCN1C[C@H](O)[C@@H](O)[C@H](O)[C@H]1CO	–	–	–	> 500 µM	–	–	3.5 µM
O=c1oc2ccccc2n1CCCCCCN1C[C@H](O)[C@@H](O)[C@H](O)[C@H]1CO	101%	86.9%	86.7%	> 500 µM	> 500 µM	0.4 µM	0.4 µM
